This is a sample that favours compounds with a hit; in the whole collection about 4.2% have one here.
UPR CHOP act: apoptotic UPR (CHOP) activation; AID 449763; 0.34% of 330,000 active; CHO-CHOP luciferase reporter, luminescence; percent of tunicamycin response over DMSO baseline; activation, % at 10 µM;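 active = at 10 µM dose, activation of 40% or more, normalized to positive control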;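 also: 100% = tunicamycin at 10 µg/mL and 0% = DMSO alone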
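Material: CHO-CHOP cells, stable luciferase reporter of PERK-eIF2a-CHOP signalling; quantity: 500 reporter cells seeded per well; buffer or medium: F12 medium containing 10% fetal bovine serum; compound: one dose, 10 µM in 0.5% DMSO; incubation: 6 h compound treatment, 37 °C; measured by: Steady-Glo luciferase luminescence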
TMEM16A act: mouse TMEM16A channel activation, primary screen. HEK293 TMEM16A/YFP-H148Q/I152L, iodide quench fluorescence; stronger effect = lower value. 0.3% of 340,000 active. AID 623877. B-score at 10 µM. Q8BHY3;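 active = fluorescence-ratio B-score plate-corrected deviation score at least 3 library SD below zero, with starting fluorescence score within 5 deviations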;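 also: channel opened by trigger with iodide after compound preincubation; score built on the fluorescence ratio of max minus min over baseline; more negative score means more quench and so TMEM16A activation or potentiation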
Target sequence (Q8BHY3 whole entry, looked up): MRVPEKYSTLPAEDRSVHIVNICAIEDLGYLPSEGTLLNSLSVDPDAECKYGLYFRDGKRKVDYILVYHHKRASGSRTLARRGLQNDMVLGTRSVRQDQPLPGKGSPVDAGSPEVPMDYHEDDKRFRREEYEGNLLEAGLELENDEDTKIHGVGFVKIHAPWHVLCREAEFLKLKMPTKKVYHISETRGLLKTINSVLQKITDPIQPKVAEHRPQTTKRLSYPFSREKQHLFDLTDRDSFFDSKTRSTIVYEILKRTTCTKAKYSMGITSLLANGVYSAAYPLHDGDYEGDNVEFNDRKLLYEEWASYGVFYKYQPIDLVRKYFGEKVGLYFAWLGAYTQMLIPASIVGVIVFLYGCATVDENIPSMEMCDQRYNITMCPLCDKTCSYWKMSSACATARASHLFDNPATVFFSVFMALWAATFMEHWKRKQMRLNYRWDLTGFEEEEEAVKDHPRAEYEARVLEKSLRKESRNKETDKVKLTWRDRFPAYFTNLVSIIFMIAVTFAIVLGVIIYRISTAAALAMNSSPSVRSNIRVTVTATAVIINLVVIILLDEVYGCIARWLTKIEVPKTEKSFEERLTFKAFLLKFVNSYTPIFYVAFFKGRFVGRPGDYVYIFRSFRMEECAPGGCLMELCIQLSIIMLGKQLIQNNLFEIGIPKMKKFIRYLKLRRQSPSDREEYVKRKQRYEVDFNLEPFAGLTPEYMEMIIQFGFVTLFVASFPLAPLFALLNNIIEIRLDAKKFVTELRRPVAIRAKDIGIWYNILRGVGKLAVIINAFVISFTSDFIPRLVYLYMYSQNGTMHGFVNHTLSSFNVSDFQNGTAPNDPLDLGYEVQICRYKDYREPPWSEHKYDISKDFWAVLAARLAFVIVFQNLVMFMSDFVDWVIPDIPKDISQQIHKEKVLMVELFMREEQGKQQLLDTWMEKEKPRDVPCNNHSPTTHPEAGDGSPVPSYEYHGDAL
UPR XBP1 act: activators of adaptive arm of unfolded protein response (XBP1). 0.33% of 330,000 active. activation, % at 20 µM. CHO-XBP1 luciferase reporter, IRE1-XBP1 UPR activation, luminescence; percent of tunicamycin response, DMSO as zero;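 active = versus positive control, 20 µM dose yields 30% or more activation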;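 also: 100% = tunicamycin at 10 µg/mL and 0% = DMSO only wells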
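Material: CHO cell line with stable XBP1 luciferase reporter; buffer or medium: F12 medium containing 10% fetal bovine serum; compound: single point, 20 µM final compound, 1% DMSO; incubation: 6 h treatment, 37 °C; measured by: glow luminescence from Steady-Glo reagent; evaluation: activation, % of tunicamycin; control set: tunicamycin high, DMSO low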
Hep lipid drop: modulators of hepatic lipid droplet formation; AML12 mouse hepatocytes, oleate lipid droplets, BODIPY imaging; AID 1656; inhibition, % at 6.5 µM; 0.4% of 240,000 active;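 active = lipid droplet intensity inhibited by at least 50%, with more than 500 cells counted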
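Test system: AML12 hepatocytes (mouse); reagent: oleate loading, 100 µM; dosing: one dose, 6.5 µM compound; incubation: overnight exposure; signal: fluorescence imaging, 20x objective, two fields per well; read-out basis: % inhibition of corrected integrated BODIPY droplet signal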
TMEM16A inh: mouse TMEM16A channel inhibition, primary screen. Q8BHY3. HEK293 TMEM16A/YFP iodide influx fluorescence, ionomycin. normalized B-score (activity score, 25-100; higher = stronger inhibition) at 10 µM. 1.2% of 310,000 active;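 active = ratio plate-corrected score three or more library SD toward inhibition, starting fluorescence score within five deviations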;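 also: score derived from kinetic fluorescence span divided by baseline fluorescence per well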
CHOP inh: blocks CHOP induction under ER stress. CHO-K1 CHOP-promoter luciferase, tunicamycin-induced, 15-18 h. inhibition, % at 10 µM. 3.8% of 220,000 active;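 active = compounds that reduced the stress-induced luciferase reporter signal by more than about 70% of percent inhibition, limit read from the data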;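 also: 0% = tunicamycin plus vehicle and 100% = wells without tunicamycin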
* marks the source's active call; other numbers are inactive results; i = inactive; · = no result given.

SMILES	UPR CHOP act	TMEM16A act	UPR XBP1 act	Hep lipid drop	TMEM16A inh	CHOP inh
Cc1ccc2ncccc2c1NS(=O)(=O)c1ccccc1	5.0	i	-0.8	·	i	82.2*
O=C(Cc1ccc(F)cc1)Nc1nc(-c2ccc(F)c(F)c2)cs1	4.6	i	-6.4	·	i	·
COc1ccc(-c2n[nH]c(C(F)(F)F)c2-c2cc3ccccc3o2)c(O)c1	-0.8	i	0.6	·	100*	105.3*
CC(C)C1OC(c2cccc(NC(=O)c3cccs3)c2)OCC1(C)C (centres undefined)	0.1	i	-2.3	12.6	i	78.7*
CCN(CC)c1ccc(NC(=O)c2cccnc2)c(C)c1	0.6	i	6.8	·	i	-5.6
CC(C)(C)c1ccc(NC(=O)COC(=O)C2(C)CC2(Cl)Cl)cc1 (centres undefined)	6.3	i	5.2	-2.8	i	70.2*
O=C(Nc1ncc([N+](=O)[O-])s1)c1ccc2c(c1)OCO2	-7.2	i	-14.3	0.2	100*	·
O=C(COc1ccccc1)Nc1ccncc1	1.7	i	5.9	11.8	i	3.1
Cc1cc(C)nc(Sc2nc(Nc3ccccc3)nc(Sc3nc(C)cc(C)n3)n2)n1	-0.7	i	-1.0	-1.7	i	-17.6
CC(C)c1nc(SCC(=O)N2CCCc3ccccc32)c2c(=O)n(C)c(=O)n(C)c2n1	7.3	i	-0.7	-10.6	i	88.0*
c1ccc2c(c1)CCN(c1nc(CN3CCOCC3)nc3sc4c(c13)CCCC4)C2	0.5	i	-2.4	3.6	i	84.5*
COc1cc(/C=C2\SC(=O)N(CCN)C2=O)ccc1OS(=O)(=O)c1cc(C)ccc1C	·	i	·	-20.1	·	93.0*
CCC(C(=O)OC)n1c(-c2ccccc2)nc2ccccc2c1=O (centres undefined)	-0.6	i	-0.6	-0.7	i	71.2*
COc1cccc(-c2nc(CS(=O)(=O)CC(=O)Nc3cc(C)ccc3C)c(C)o2)c1	4.7	i	-2.3	1.0	i	77.2*
CO/N=C/c1ccc(N2CCN(C(=O)c3ccc(Cl)cc3Cl)CC2)c([N+](=O)[O-])c1	3.6	i	2.7	·	100*	55.2
COc1cc(-c2nc3cnccn3c2Nc2ccc(C)cc2)ccc1O	-0.5	i	6.0	-9.4	i	-11.1
Cc1ccc2nc(SCC(=O)c3ccc4c(c3)NC(=O)CO4)[nH]c2c1	0.0	i	-1.4	-21.9	i	10.2
N#CC1=C(N)Oc2cc(Nc3ccccc3)ccc2C1c1ccncc1 (centres undefined)	8.1	i	-8.5	·	i	-15.8
O=C(COc1ccc(C(=O)NCCc2ccccc2)cc1)Nc1ccccc1	0.1	i	-2.8	3.9	i	30.8
O=C(Nc1ccccn1)c1ccc2c(c1)S(=O)(=O)c1ccccc1C2=O	2.2	i	2.8	-15.7	i	2.0
Cc1ccc(NC(CNS(=O)(=O)c2ccc(Cl)cc2)c2ccccc2)cc1 (centres undefined)	-1.8	i	-5.3	·	i	103.8*
COc1ccc2c(c1)[nH]c1c(N3CCN(Cc4ccc5c(c4)OCO5)CC3)ncnc12	8.2	i	6.4	·	100*	74.8*
CCc1ccc(Nc2ncc3c(n2)CC(C)CC3=O)cc1 (centres undefined)	3.7	i	2.0	2.8	i	73.2*
CSc1ccccc1NC(=O)CSCc1ccc(C)cc1	0.5	-20.1*	-1.7	·	i	56.3
O=C(Nc1cccc(S(=O)(=O)Nc2ccc(Cl)cc2)c1)c1ccc[n+]([O-])c1	-0.6	i	-1.3	-0.5	i	8.2
SMILES	UPR CHOP act	TMEM16A act	UPR XBP1 act	Hep lipid drop	TMEM16A inh	CHOP inh
COc1ccc(OCCCC(=O)N2CCCc3ccccc32)cc1	-1.6	-6.4*	-1.3	-0.1	i	31.5
CC(C)C1C2CCC(C2)C1N (centres undefined)	·	·	·	·	·	-11.9
CCCc1nc2oc3c(NCCOCCO)ncnc3c2c2c1COC(C)(C)C2	-0.6	i	-0.2	21.7	i	7.4
COC(=O)c1cnc(SCc2ccc(Cl)cc2)n1C	2.7	i	-1.6	15.9	i	75.3*
COc1ccc(/C=N/NC(=O)Cc2csc(Nc3cccc(C(F)(F)F)c3)n2)cc1C	2.3	i	-2.6	·	i	81.2*
COC(=O)C1=C(CSc2nc3ccccc3s2)NC(=O)NC1c1ccc(F)cc1 (centres undefined)	-0.7	i	2.6	-3.4	i	0.9
Nc1ncnc2c1ncn2[C@@H]1O[C@H](COP(=O)(O)OP(=O)(O)OP(=O)(O)OP(=O)(O)OC[C@@H]2O[C@H](n3cnc4c(N)ncnc43)C(O)[C@@H]2O)[C@H](O)C1O (some centres undefined)	·	·	·	·	·	19.2
Fc1cccc(Cl)c1CNCc1ccccc1Cl	1.3	i	0.2	-2.5	i	53.6
CC(C)CN(C(=O)c1ccc(C(F)(F)F)cc1)c1c(N)n(CC(C)C)c(=O)[nH]c1=O	-0.9	i	-2.4	-6.1	i	·
CC1=C(CC(=O)c2ccc(Cl)cc2)C(=O)c2ccccc2C1=O	3.2	i	1.8	·	i	71.8*
COc1ccc(C(=O)Nc2ccc(O)c3c(=O)cc(-c4cccc(Cl)c4)oc23)cc1	3.9	i	-0.5	-2.8	i	23.1
CN1CCN(S(=O)(=O)c2cccc(C(=O)Oc3ccc(Br)cc3F)c2)CC1	2.6	i	-2.2	-0.1	i	·
O=C(CSc1nc2ccccc2c(=O)n1-c1ccccc1)N1CCCc2ccccc21	2.3	i	2.4	21.6	i	12.6
O=C(COc1ccc2ccc(=O)oc2c1)N1CC[C@@]2(O)CCCC[C@H]2C1	-1.7	i	-0.1	·	i	·
O=[N+]([O-])c1nn(-c2ccc3c(c2)OCCO3)n(O)c1=NC1CCCC1	5.7	i	0.9	1.5	i	44.3
C[C@@H]1O[C@@H](O[C@@H]2[C@@H](O)[C@H](OCCc3ccc(O)c(O)c3)O[C@H](CO)[C@H]2OC(=O)/C=C/c2ccc(O)c(O)c2)[C@H](O)[C@H](O)[C@H]1O	-1.7	i	-1.3	·	·	·
COc1ccc(C(=O)Oc2ccc(C(=S)N3CCCC3)cc2)cc1OC	-0.3	·	-2.4	6.0	i	93.3*
COc1ccc(N=CC2=C(Nc3ccc(OC)cc3)c3c(C)nn(-c4ccccn4)c3CC2)cc1	59.3*	·	5.6	·	i	·
Cc1ccc(-n2c(O)c(/C=N/Nc3ccc(S(=O)(=O)N4CCOCC4)cc3[N+](=O)[O-])c3ccccc3c2=O)c(C)c1	0.4	i	-2.6	-9.2	100*	57.1
CC(=O)c1ccc(NC(=O)Nc2ccc(Cl)cc2)cc1	4.3	i	4.4	-12.0	i	77.7*
Oc1[nH]c2ccc(Br)cc2c1N=NC(=S)NCC1CCCO1 (centres undefined)	-2.0	i	4.5	-5.4	i	94.5*

Screening results: PubChem, several laboratories
